Where two headings read alike, the source gives them in different places. One block for each compound: values may come before it. Where a SMILES comes first, the peptide text is derived from it.
Key:
0P-p38α = settings: read-out: binding affinity of ATP; cited from earlier work
2P-p38α = settings: cited from earlier work
[1] = tested on: Tyr-185 phosphorylated (pY) ERK2; settings: formation of the ternary MBP-bound complex of pY ERK2; cited from earlier work
[2] = molecular target: 0P-ERK2 mutant that was binding competent only at the DEJL-site; settings: full-length Elk1 protein and 0P-ERK2 mutant binding competent only at the DEJL-site; cited from earlier work
0P-ERK2 (inactive ERK2) [3] = molecular target: T1, 0P-ERK2 (inactive ERK2) (Rattus norvegicus, UniProt P63086); experiment: NMR; type: binding; settings: estimated, slow/intermediate exchange prevented accurate determination
Outline: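 Unphosphorylated ERK2 from E. coli BL21(DE3), ILV-methyl-labeled in a protonated background, ~0.26 mM in 50 mM Tris pH 7.4, 150 mM NaCl, 5 mM MgSO4, 0.1 mM EDTA, 5 mM DTT, 99% D2O, 2.5% glycerol. AMP-PNP titrated at 0, 0.1, 0.2, 0.3, 1.0, 2.1, 4.2 mM; 5 h 2D TROSY-HMQC per point, 25 °C, 800 MHz; combined methyl CSP (1H, 0.25×13C).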

2P-ERK2 (active ERK2) [4] = molecular target: T2, 2P-ERK2 (active ERK2) (Rattus norvegicus, UniProt P63086); experiment: NMR; type: binding; settings: estimated, slow/intermediate exchange prevented accurate determination
0P-ERK2 (inactive ERK2) [5] = molecular target: T1, 0P-ERK2 (inactive ERK2); experiment: NMR; type: binding
2P-ERK2 (active ERK2) [6] = molecular target: T2, 2P-ERK2 (active ERK2); experiment: NMR; type: binding
[7] = molecular target: Elk1F peptide DEF-site peptide (Homo sapiens) (UniProt P19419); settings: cited from earlier work

Compound: Nc1ncnc2c1ncn2[C@@H]1O[C@H](COP(=O)(O)OP(=O)(O)OP(=O)(O)O)[C@@H](O)[C@H]1O [ATP]
Kd (0P-p38α): > 15000 µM
increase in the binding affinity of ATP upon phosphorylation (2P-p38α; 2P-p38α versus 0P-p38α): > 30 fold
Kd (2P-p38α; read-out: binding affinity of ATP, 2P-p38α): 430 µM
koff, ATP [1]: 0.5 s⁻¹

Compound: full-length Elk1 protein: full-length transcription factor Elk1, a substrate of ERK2
Kd [2]: 5 µM

Kd (0P-ERK2 (inactive ERK2) [3]): 200 to 500 µM
Kd (2P-ERK2 (active ERK2) [4]): 200 to 500 µM
Compound: Nc1ncnc2c1ncn2[C@@H]1O[C@H](COP(=O)(O)OP(=O)(O)NP(=O)(O)O)[C@@H](O)[C@H]1O [AMP-PNP, adenosine 5′-(β,γ-imido)triphosphate]

Kd (0P-ERK2 (inactive ERK2) [5]): 10 ± 1 µM
Kd (2P-ERK2 (active ERK2) [6]): 30 ± 3 µM
Compound: CC(C)C[C@H](NC(=O)[C@H](CO)NC(=O)[C@@H]1CCCN1C(=O)[C@H](CO)NC(=O)[C@H](CC(C)C)NC(=O)[C@@H]1CCCN1C(=O)[C@H](CC(C)C)NC(=O)[C@H](CCC(=O)O)NC(=O)[C@H](CC(C)C)NC(=O)[C@H](CC(=O)O)NC(=O)[C@H](CCCNC(=N)N)NC(=O)[C@@H]1CCCN1C(=O)[C@H](CCCCN)NC(=O)[C@H](CCCNC(=N)N)NC(=O)CNC(=O)[C@H](CCCCN)NC(=O)[C@@H](N)CCC(N)=O)C(=O)O [Elk1D] (H-QKGRKPRDLELPLSPSL-OH)

Compound: ERK2 (2P-ERK2) (from UniProt P63086)
Kd [7]: 8 µM
